Laboratory results: ChEMBL document CHEMBL4312003, “Optimization of biaryloxazolidinone as promising antibacterial agents against antibiotic-susceptible and antibiotic-resistant gram-positive bacteria” (Eur J Med Chem, 2020)
Converted amounts (≈) assume the structure as drawn.

Assays:
Staphylococcus aureus [1] = assay: Antibacterial activity against methicillin-sensitive Staphylococcus aureus assessed as complete reduction in bacterial cell growth by CLSI protocol based broth liquid microdilution method; type: functional
In short: (§1)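 Broth liquid microdilution per CLSI guidelines; isolates identified on an automated MicroScan system before testing. MIC taken as lowest concentration giving total inhibition of bacterial growth, reported in μg/mL. S. aureus ATCC29213 run as the control strain.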

Staphylococcus aureus [2] = assay: Antibacterial activity against Staphylococcus aureus ATCC 29213 assessed as complete reduction in bacterial cell growth by CLSI protocol based broth liquid microdilution method; type: functional; in short: as §1
Enterococcus faecalis [3] = assay: Antibacterial activity against linezolid-resistant Enterococcus faecalis assessed as complete reduction in bacterial cell growth by CLSI protocol based broth liquid microdilution method; type: functional; in short: as §1
Staphylococcus aureus [4] = assay: Antibacterial activity against methicillin-resistant Staphylococcus aureus assessed as complete reduction in bacterial cell growth by CLSI protocol based broth liquid microdilution method; type: functional; in short: as §1
Enterococcus faecium [5] = assay: Antibacterial activity against vancomycin-resistant Enterococcus faecium assessed as complete reduction in bacterial cell growth by CLSI protocol based broth liquid microdilution method; type: functional; in short: as §1
MAO-A = molecular target: T1, MAO-A (Homo sapiens, UniProt P21397); assay: Inhibition of recombinant human MAO-A (active motif 31502) at 30 uM using luciferin as substrate incubated for 15 mins followed by substrate addition and measured after 60 mins by luminescence based method relative to control; conditions: probe luciferin
T1 sequence (P21397 whole entry): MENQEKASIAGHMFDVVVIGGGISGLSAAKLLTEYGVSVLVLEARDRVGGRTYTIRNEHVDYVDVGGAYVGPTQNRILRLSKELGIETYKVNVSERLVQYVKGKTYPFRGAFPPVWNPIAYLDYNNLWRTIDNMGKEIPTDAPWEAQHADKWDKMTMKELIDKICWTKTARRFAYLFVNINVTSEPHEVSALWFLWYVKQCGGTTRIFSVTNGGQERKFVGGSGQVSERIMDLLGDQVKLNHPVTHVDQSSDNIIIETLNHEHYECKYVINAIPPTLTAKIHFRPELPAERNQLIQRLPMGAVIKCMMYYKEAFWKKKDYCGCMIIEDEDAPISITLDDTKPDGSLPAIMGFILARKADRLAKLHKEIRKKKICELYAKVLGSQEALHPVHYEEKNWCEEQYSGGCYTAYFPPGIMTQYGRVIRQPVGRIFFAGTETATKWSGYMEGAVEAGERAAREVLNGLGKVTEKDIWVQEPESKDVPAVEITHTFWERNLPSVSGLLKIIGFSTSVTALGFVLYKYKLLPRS
In short: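 Recombinant human MAO-A was measured with the MAO-Glo kit, modified. Compounds were in DMSO (1% DMSO final) and preincubated with enzyme 15 min at room temperature. Luciferin-derivative substrate was then added and the reaction run 60 min at room temperature. Luciferase detection reagent was added for 20 min and luminescence read. Buffer without enzyme served as the 100% inhibition control; DMSO alone as the no-inhibition control. Percent inhibition = (Max − signal)/(Max − Min)×100.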

Enterococcus faecalis [6] = assay: Antibacterial activity against clinical isolates of linezolid-resistant Enterococcus faecalis assessed as complete reduction in bacterial cell growth by CLSI protocol based broth liquid microdilution method; type: functional; in short: as §1
Staphylococcus aureus [7] = assay: Antibacterial activity against clinical isolates of methicillin-sensitive Staphylococcus aureus assessed as reduction in bacterial cell growth by CLSI protocol based broth microdilution method; type: functional; in short: as §1
Enterococcus faecium [8] = assay: Antibacterial activity against clinical isolates of vancomycin-resistant Enterococcus faecium assessed as complete reduction in bacterial cell growth by CLSI protocol based broth liquid microdilution method; type: functional; in short: as §1
HepG2 = assay: Cytotoxicity against human HepG2 cells assessed as reduction in cell viability incubated for 48 hrs by MTT assay; type: cell-based; conditions: HepG2, 48 h
In short: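 HepG2 cells were grown in RPMI1640 with 10% FBS and plated at about 4×10^4 cells/well in MEM. After 24 h at 37 °C in 5% CO2, compounds were added at the indicated final concentrations for 48 h. MTT was added (0.5 mg/mL final) for 4 h at 37 °C and the formazan dissolved in DMSO. Absorbance was read at 492 nm (630 nm reference). Each compound was tested three times; IC50 given as mean ± SD.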

[9] = Stability in human liver microsomes assessed as half life at 1.5 uM preincubated for 5 mins with NADPH and measured after 45 mins by LC/MS analysis; type: ADME, Microsome; conditions: microsomes, 0.75 h, 1.5 µM
In short: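 Compound solution at 1.5 µM with 0.75 mg/mL microsomes (before NADPH addition) was preincubated 5 min at 37 °C. Reactions were started with NADPH (6 mM stock). Samples were quenched with acetonitrile containing internal standard at 0, 5, 15, 30 and 45 min, then centrifuged, and the supernatant was diluted with water for LC/MS. Runs were in duplicate. T1/2 = ln2/k from the log-linear slope, and CLint was derived from T1/2.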

| SMILES | MIC (Staphylococcus aureus [1]) [µg/mL] | MIC (Staphylococcus aureus [2]) [µg/mL] | MIC (Enterococcus faecalis [3]) [µg/mL] | MIC (Staphylococcus aureus [4]) [µg/mL] | MIC (Enterococcus faecium [5]) [µg/mL] | inhibition at 1 h, 30 µM (MAO-A) [%] | MIC (Enterococcus faecalis [6]) [µg/mL] | MIC (Staphylococcus aureus [7]) [µg/mL] | MIC (Enterococcus faecium [8]) [µg/mL] | IC50 (HepG2) [µM] | Stability [9] |
| --- | --- | --- | --- | --- | --- | --- | --- | --- | --- | --- | --- |
| CC(=O)NC[C@H]1CN(c2ccc(-c3ccc(/C=N/N4CCOCC4)c(O)c3)c(F)c2)C(=O)O1 | 0.25 (≈ 0.548 µM) | 0.25 (≈ 0.548 µM) | 0.25 (≈ 0.548 µM) | 0.25 (≈ 0.548 µM) | 0.25 (≈ 0.548 µM) |  |  |  |  |  |  |
| CC(=O)NC[C@H]1CN(c2ccc(-c3ccc(/C=N/N4CCNCC4)c(F)c3)c(F)c2)C(=O)O1 | 0.5 (≈ 1.09 µM) | 0.5 (≈ 1.09 µM) | 0.5 (≈ 1.09 µM) | 0.5 (≈ 1.09 µM) | 0.5 (≈ 1.09 µM) |  |  |  |  |  |  |
| CCC(=O)N1CCN(/N=C/c2ccc(-c3ccc(N4C[C@H](CNC(C)=O)OC4=O)cc3F)cn2)CC1 | 1 (≈ 2.01 µM) | 1 (≈ 2.01 µM) | 1 (≈ 2.01 µM) | 1 (≈ 2.01 µM) | 0.5 (≈ 1.01 µM) |  |  |  |  |  |  |
| CC(=O)NC[C@H]1CN(c2ccc(-c3ccc(/C=N/N4CCN(C)CC4)cn3)c(F)c2)C(=O)O1 | 2 (≈ 4.4 µM) | 2 (≈ 4.4 µM) | 2 (≈ 4.4 µM) | 1 (≈ 2.2 µM) | 2 (≈ 4.4 µM) |  |  |  |  |  |  |
| CC(=O)NC[C@H]1CN(c2ccc(-c3ccc(/C=N/N4CCSCC4)c(C)c3)c(F)c2)C(=O)O1 | 1 (≈ 2.13 µM) | 2 (≈ 4.25 µM) | 2 (≈ 4.25 µM) | 1 (≈ 2.13 µM) | 1 (≈ 2.13 µM) |  |  |  |  |  |  |
| CC(=O)NC[C@H]1CN(c2ccc(-c3ccc(/C=N/N4CCN(C(=O)c5ccccc5)CC4)nc3)c(F)c2)C(=O)O1 | 2 (≈ 3.67 µM) | 1 (≈ 1.84 µM) | 2 (≈ 3.67 µM) | 1 (≈ 1.84 µM) | 1 (≈ 1.84 µM) |  |  |  |  |  |  |
| CC(=O)NC[C@H]1CN(c2ccc(-c3ccc(/C=N/N4CCNCC4)cn3)c(F)c2)C(=O)O1 | 2 (≈ 4.54 µM) | 2 (≈ 4.54 µM) | 2 (≈ 4.54 µM) | 2 (≈ 4.54 µM) | 2 (≈ 4.54 µM) |  |  |  |  |  |  |
| CC(=O)NC[C@H]1CN(c2ccc(-c3ccc(/C=N/N4CCOCC4)c(F)c3)c(F)c2)C(=O)O1 | 0.25 (≈ 0.545 µM) | 0.25 (≈ 0.545 µM) | 0.25 (≈ 0.545 µM) | 0.25 (≈ 0.545 µM) | 0.25 (≈ 0.545 µM) | 80 |  |  |  |  |  |
| CC(=O)NC[C@H]1CN(c2ccc(-c3ccc(/C=N/N4CCNCC4)c(C)c3)c(F)c2)C(=O)O1 | 0.5 (≈ 1.1 µM) | 0.5 (≈ 1.1 µM) | 0.5 (≈ 1.1 µM) | 0.5 (≈ 1.1 µM) | 0.5 (≈ 1.1 µM) |  |  |  |  |  |  |
| CC(=O)NC[C@H]1CN(c2ccc(-c3ccc(/C=N/N4CCS(=O)(=O)CC4)c(O)c3)c(F)c2)C(=O)O1 | 0.25 (≈ 0.496 µM) | 0.125 (≈ 0.248 µM) | 0.25 (≈ 0.496 µM) | 0.25 (≈ 0.496 µM) | 0.25 (≈ 0.496 µM) | 67 | 1 to 2 (≈ 1.98 to 3.96 µM) | 1 to 2 (≈ 1.98 to 3.96 µM) | 1 to 2 (≈ 1.98 to 3.96 µM) |  |  |
| CC(=O)NC[C@H]1CN(c2ccc(-c3ccc(/C=N/N4CC[S+]([O-])CC4)nc3)c(F)c2)C(=O)O1 | 0.5 (≈ 1.06 µM) | 0.25 (≈ 0.528 µM) | 0.5 (≈ 1.06 µM) | 0.25 (≈ 0.528 µM) | 0.5 (≈ 1.06 µM) |  |  |  |  |  |  |
| CC(=O)NC[C@H]1CN(c2ccc(-c3ccc(/C=N/N4CCN(C)CC4)c(C(F)(F)F)c3)c(F)c2)C(=O)O1 | 2 (≈ 3.83 µM) | 2 (≈ 3.83 µM) | 2 (≈ 3.83 µM) | 2 (≈ 3.83 µM) | 2 (≈ 3.83 µM) |  |  |  |  |  |  |
| COC(=O)N1CCN(/N=C/c2ccc(-c3ccc(N4C[C@H](CNC(C)=O)OC4=O)cc3F)cn2)CC1 | 2 (≈ 4.01 µM) | 1 (≈ 2.01 µM) | 1 (≈ 2.01 µM) | 1 (≈ 2.01 µM) | 0.5 (≈ 1 µM) |  |  |  |  |  |  |
| CC(=O)NC[C@H]1CN(c2ccc(N3CCOCC3)c(F)c2)C(=O)O1 [LINEZOLID] | 1 (≈ 2.96 µM) | 1 (≈ 2.96 µM) | > 16 | 1 (≈ 2.96 µM) | 2 (≈ 5.93 µM) |  | > 16 | 1 to 4 (≈ 2.96 to 11.9 µM) | 1 to 4 (≈ 2.96 to 11.9 µM) | > 25 | Stable |
